# Screening data: PubChem BioAssay, Johns Hopkins Ion Channel Center
# Only some compounds are listed: those with a hit (about 3.7% of all), similar ones and a draw of the others.
# hERG rescue: shields human hERG channel from block by proarrhythmic agents; Q12809; activation (rescue from dofetilide block), less the hit threshold, % at 10 µM; CHO-hERG, FluxOR thallium flux, dofetilide IC70 present; 0.51% of 310,000 active;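 active = activation above the mean of controls blocked by dofetilide plus 5 SD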;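 also: thallium influx through hERG after potassium depolarization seen as dye fluorescence rise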
# KCNQ1 pot: potentiators or activators of human KCNQ1 potassium channel; P51787; CHO-K1 KCNQ1, thallium flux FluxOR fluorescence; stronger effect = higher value; B-score at 10 µM; 0.35% of 310,000 active;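 active = fluorescence ratio B-score, a plate-corrected score, at least three library SD, with initial intensity B-score within 5 SD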
#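 Assay system: CHO-K1 cells stably expressing KCNQ1; Medium: assay buffer with matched DMSO; Also added: K+/Tl+ depolarizing stimulus; Dosing: single dose; Timing: dye 90 min, compound 20 min, room temperature; Measured by: kinetic FluxOR thallium fluorescence, 10-s 1-Hz baseline, 110-s post-stimulus read; Read-out: peak-minus-minimum fluorescence over initial fluorescence, negative-control normalized, B-scored.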
# KCNK3 block: human KCNK3 channel inhibition, primary screen | CHO-KCNK3 thallium flux, FluxOR fluorescence; stronger effect = lower value | AID 602410 | 0.84% of 340,000 active | B-score at 10 µM | O14649;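 active = B-score under library mean minus 4 SD, starting fluorescence ratio at most library mean plus 5 SD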;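 also: more negative B-score means stronger inhibition of thallium flux through KCNK3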
# Target sequence (O14649 whole entry, looked up): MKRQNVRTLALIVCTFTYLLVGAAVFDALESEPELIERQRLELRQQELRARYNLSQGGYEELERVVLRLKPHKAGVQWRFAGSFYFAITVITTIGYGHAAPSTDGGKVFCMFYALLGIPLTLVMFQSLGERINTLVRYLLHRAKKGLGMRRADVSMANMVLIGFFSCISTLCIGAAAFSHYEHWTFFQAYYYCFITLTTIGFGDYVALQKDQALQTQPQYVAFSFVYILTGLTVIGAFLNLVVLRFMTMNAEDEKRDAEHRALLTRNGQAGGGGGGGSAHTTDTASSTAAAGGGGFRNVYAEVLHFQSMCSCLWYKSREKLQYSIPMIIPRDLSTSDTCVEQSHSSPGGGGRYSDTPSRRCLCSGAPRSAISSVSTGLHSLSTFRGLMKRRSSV
# KCNQ1 block: human KCNQ1 channel inhibition; P51787; CHO-K1 KCNQ1, FluxOR thallium flux fluorescence; stronger effect = higher value; B-score at 10 µM; 1.3% of 310,000 active; AID 2642;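 active = compounds whose thallium flux B-score, printed positive for inhibition, exceeds three library SD while starting fluorescence stays within three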;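 also: channel opened by potassium depolarization with thallium stimulus after 20 min compound exposure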
# Kir21 inh: Kir2.1 (mouse) channel inhibition. 0.85% of 310,000 active. B-score at 10 µM. HEK293-Kir2.1, FluxOR thallium flux fluorescence; stronger effect = lower value. P35561;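 active = fluorescence ratio B-score at or below minus 3 SD of library scores, with starting-brightness B-score within 2 SD, cut at about -4.2 in these data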;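 also: channel flux triggered by added potassium and thallium sulfate stimulus; B-score of peak minus minimum fluorescence over baseline after thallium stimulus; more negative B-score means stronger Kir2.1 block with less thallium influx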
# KCNK9 inh: inhibitors of human KCNK9 two-pore domain potassium channel | B-score at 10 µM | 1.2% of 310,000 active | HEK293 KCNK9, FluxOR thallium flux fluorescence; stronger effect = lower value | Q9NPC2;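 active = ratio B-score over 3 SD below the library mean, with starting fluorescence within 5 SD of its mean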;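 also: negative B-score means less thallium flux so channel inhibition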
# KCNK9 inh conf: human KCNK9 inhibitor confirmation | shares compounds with KCNK9 inh | HEK293 KCNK9 cells, FluxOR thallium flux fluorescence | inhibition, % at 10 µM | 43% of 4,900 active;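 active = thallium signal inhibited by more than 5 SD of the compound-free buffer control wells, on both duplicate plates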
# Kir21 sel: selectivity of KCNK9 modulators against mouse Kir2.1; shares compounds with KCNK9 inh; Kir2.1 cells, FluxOR thallium flux fluorescence; inhibition, % at 10 µM; 4% of 4,900 active; AID 492993;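 active = thallium signal drop more than 5 SD beyond the mean of the no-compound control wells, seen in both duplicate plates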;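 also: signal is fluorescence rise after thallium addition divided by baseline fluorescence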
# HEK293 Tl ctr: second counter-screen for KCNK9 modulators: effect in non-induced cells | shares compounds with KCNK9 inh | non-induced KCNK9-HEK293, FluxOR thallium flux | inhibition, % at 10 µM | 40% of 4,900 active | AID 492997;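 active = thallium signal drop beyond 5 SD of the untreated control mean, on both duplicate plates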
# Hits are given with their value; 0 = inactive; - = not tested or not shown.
SMILES,hERG rescue,KCNQ1 pot,KCNK3 block,KCNQ1 block,Kir21 inh,KCNK9 inh,KCNK9 inh conf,Kir21 sel,HEK293 Tl ctr
Cc1ccc(-c2nc3cnccn3c2Nc2ccc3c(c2)OCO3)cc1,0,0,0,0,0,-8.6,44%,0,0
COc1ccc(-c2c(C)[nH]n3c(=O)c(Cc4ccccc4)c(C)nc23)cc1,0,0,0,0,0,0,-,-,-
Cc1cccc(C(=O)O/N=C/c2c(Cl)n(C)c3ccccc23)c1,0,0,0,0,0,-12.1,48.0%,0,34.5%
CC(C)C(OC(=O)c1nsc(Cl)c1Cl)C(=O)NC1CCCCC1 (stereo not given),0,0,0,0,0,0,-,-,-
COc1ccc(Sc2nnc(Cc3ccccc3)c3ccccc23)cc1,0,0,0,0,0,-14.7,0,0,27.0%
CCOc1ccccc1N1CCN(C(=O)C2c3ccccc3Oc3ccccc32)CC1,0,0,-9.3,0,0,-12,45%,0,36%
Cc1ccc(S(=O)(=O)N2C[C@@H]3[C@H]4CC[C@H](C4)[C@@H]3[C@@H](C)[C@H]2c2ccn(Cc3ccccc3)c2)cc1,-,-,0,-,-,-,-,-,-
Cn1c2ccccc2c(=O)c2ccc(-c3ccc4c(c3)OCO4)cc21,0,0,0,0,0,-8.9,64%,0,0
CN1CCN(Cc2cc(=O)oc3cc4c(cc23)CCC4)CC1,0,0,0,0,0,0,-,-,-
O=C(CCCn1cc([N+](=O)[O-])cn1)N1CCCCC1,0,0,0,0,0,0,-,-,-
Cc1ccc(NC(=O)c2ccccc2OCc2c(C)noc2C)cc1S(=O)(=O)N(C)C,-,-,0,-,-,-,-,-,-
Cc1c(/C=N/NC(=O)c2ccc(O)cc2)c2ccccn2c1C(=O)c1ccc(F)cc1,0,0,0,0,0,0,-,-,-
CCOC(=O)Cn1c(=NC(=O)CSC(C)=O)sc2cc(F)ccc21,0,0,0,0,0,-8.6,63%,0,33%
COc1cccc(CN(C)C(=O)c2cc(COc3c(F)cccc3F)on2)c1,0,0,0,0,0,0,0,0,0
BrC(/C=N/N1CCN(Cc2ccccc2)CC1)=C/c1ccccc1,0,0,0,0,0,0,0,0,0
CC(c1nccs1)N(C)C(=O)CCc1nnc(CCc2ccccc2)o1 (stereo not given),0,0,0,0,0,0,-,-,-
O=S(=O)(c1ccccc1)N1CCN(C/C=C/c2ccccc2)CC1,0,0,0,0,0,0,0,0,0
c1ccc(COc2cccc(CN3CCN(c4ccccn4)CC3)c2)cc1,0,0,0,0,0,-9.07,35.0%,0,27.0%
COc1ccc(Br)cc1C(=O)Nc1ccccc1-c1ccccc1,0,0,0,0,0,-10,52%,0,42%
Cc1ccc2nc(/C(C#N)=C\c3ccc([N+](=O)[O-])o3)[nH]c2c1,0,0,0,0,0,0,-,-,-
CCCCCCn1c(=O)[nH]c2c(c1=O)CCC2,0,0,0,0,0,0,-,-,-
Cn1ccnc1SCC(=O)n1c2c(c3ccccc31)CCCC2,0,0,0,0,0,0,0,0,0
COc1cccc(OC)c1OCCCCc1c(C)n[nH]c1C,0,0,0,0,0,0,-,-,-
CSc1ccccc1OCc1cc(C(=O)N(C)Cc2ccc(C)o2)no1,0,0,0,0,0,0,0,0,0
COC(=O)c1sc(-c2ccc(C(C)(C)C)cc2)cc1NC(=O)CCC(=O)O,0,0,0,0,0,0,0,0,0
SMILES,hERG rescue,KCNQ1 pot,KCNK3 block,KCNQ1 block,Kir21 inh,KCNK9 inh,KCNK9 inh conf,Kir21 sel,HEK293 Tl ctr
CCC(C)(C)n1nnnc1C(C(C)C)N(Cc1ccco1)Cc1cc2cc3c(cc2[nH]c1=O)OCO3 (stereo not given),0,0,0,0,0,-10,42%,0,42%
Nc1ccc(Oc2ccc3nc(-c4ccccc4)c(-c4ccccc4)nc3c2)cc1,0,0,0,0,0,0,-,-,-
CCOC(=O)C1CCN(Cc2cc(=O)oc3c(C)c(C)ccc23)CC1,0,0,0,0,0,0,0,0,0
Cc1ccc(C(=O)N/C(=C\c2ccco2)C(=O)NCCN2CCOCC2)cc1,0,0,0,0,0,0,-,-,-
CC(C)CC(=O)Nc1ccc2oc(-c3ccncc3)nc2c1,0,0,0,0,0,0,-,-,-
N#CC1(Cc2ccccc2)c2ccccc2C=CN1C(=O)c1ccccc1 (stereo not given),0,0,0,6,0,-9.8,46%,0,31%
COc1ccc(NC(=O)N(CCc2ccccc2)Cc2cc3c(C)cc(C)cc3[nH]c2=O)cc1,0,0,0,0,0,0,0,0,0
Fc1cccc(Cl)c1CSc1ccc(-c2cccnc2)nn1,0,0,0,0,0,-11,33%,0,0
CC1(c2ccc(Cl)cc2Cl)NC(=O)N(CC(=O)NC2CCCCC2)C1=O (stereo not given),-,-,0,-,-,-,-,-,-
COCCN=c1scc(-c2cc(OC)ccc2OC)n1/N=C/c1c[nH]c2ccccc12,0,0,0,0,0,0,0,0,0
CCN(CC)C(=O)OCCc1cc2ccccc2c(=O)o1,-,-,0,-,-,-,-,-,-
CCc1cccc(OCC(=O)Nc2cc(S(=O)(=O)N3CCOCC3)ccc2N2CCCC2)c1,0,0,0,0,0,0,-,-,-
O=C(NCC1COc2ccccc2O1)C1C2C=CC3(CN(Cc4ccccc4Cl)C(=O)C13)O2 (stereo not given),0,0,0,0,0,0,-,-,-
COCCOc1cc(NC(=O)c2sccc2Oc2ccc([N+](=O)[O-])cc2F)c(Cl)cc1Cl,0,0,0,9,0,0,0,0,0
CCN(CC)CCOC(=O)CCc1cccc2ccccc12,0,0,0,0,0,0,-,-,-
O=C(CC(Nc1ccccc1)c1ccc(F)cc1)c1ccccc1 (stereo not given),0,0,0,0,-5.5,-9.7,60%,0,42%
O=C(O)c1ccc(N2C(=O)CC(N3C(=O)/C(=C/c4ccc(Cl)cc4)SC3=S)C2=O)cc1 (stereo not given),0,0,0,0,0,0,0,0,0
COc1cc(CN2CCCC(C(=O)c3ccccc3SC)C2)cc(OC)c1 (stereo not given),0,0,0,0,0,0,0,0,0
Cc1cc(C)nc(SCc2nnc(SCc3ccccc3Cl)o2)n1,0,0,0,0,0,-8.45,47.0%,0,0
Cc1cc(C)cc(NC2=CC(=O)CC(c3ccco3)C2)c1 (stereo not given),0,0,0,0,0,-12,37%,0,24%
